PMC2720137 (Cancer cell, 2008)

Columns and labels:
[1] = tested on: YRP1-pURA3-2μ-GAL1-p110αH1047R-CAAX; test: Reverse halo assay; format: cell-based, S. cerevisiae; details: 10 μl of a 10 mM DMSO stock spotted on cellulose disc, SD −URA +Galactose
[2] = tested on: S. cerevisiae overexpressing membrane-localized p110α; details: ref Rodriguez-Escudero et al., 2005; cited from earlier work
p110α = details: ref Brunn et al., 1996; Vlahos et al., 1994; cited from earlier work
[3] = tested on: MCF10A cells expressing p110α-H1047R I800M; test: MCF10A EGF-independent growth; format: cell-based, human; details: media lacking EGF, Alamar Blue
Summary of the method: (§1)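 MCF10A cells were retrovirally transduced with pMIG p110α-H1047R mutants (IRES-GFP) after EcoR nucleofection, then FACS-sorted to >95% GFP+. Cells were seeded at 2 × 10^3 per 96-well in growth medium, and after 2 days switched to EGF-free medium with PI3K inhibitors (DMSO stocks 1:1000). Every 2 days: resazurin (120 µg/ml stock, 1:20) added for 2 h at 37°C plus 15 min RT, fluorescence read at ex 520/em 590 nm, and medium refreshed. Mean ± SEM.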

[4] = tested on: phospho-Akt (Thr308, Ser473) in L814C MCF10A cells; test: Phospho-Akt western blot, L814C MCF10A cell line; format: cell-based, human; details: 1 hour treatment, serial dilutions
[5] = tested on: MCF10A cells expressing p110α-H1047R I800L; test: MCF10A EGF-independent growth; format: cell-based, human; details: media lacking EGF, Alamar Blue
Summary of the method: as §1

[6] = tested on: Myc-tagged p110α-H1047R I800M; format: biochemical, human; details: I800M vs p110α-H1047R, 10 μM ATP
[7] = tested on: phospho-Akt (Thr308, Ser473) in I800M MCF10A cells; test: Phospho-Akt western blot, I800M MCF10A cell line; format: cell-based, human; details: 1 hour treatment, serial dilutions
[8] = tested on: PI4KIIIβ with the mutation corresponding to Y836M; details: ref Balla et al., 2008; cited from earlier work
[9] = tested on: MCF10A cells expressing p110α-H1047R L814C; test: MCF10A EGF-independent growth; format: cell-based, human; details: media lacking EGF, Alamar Blue
Summary of the method: as §1

[10] = tested on: phospho-Akt (Thr308, Ser473) in I800L MCF10A cells; test: Phospho-Akt western blot, I800L MCF10A cell line; format: cell-based, human; details: for resistance of phospho-Akt levels: 1 hour treatment, serial dilutions; for change in inhibitor sensitivity of phospho-308 Akt: seen in phospho-308 Akt but not phospho-473
[11] = tested on: Myc-tagged p110α-H1047R L814C; format: biochemical, human; details: L814C vs p110α-H1047R, 10 μM ATP
[12] = molecular target: Myc-tagged p110α-H1047R I800L (Homo sapiens, UniProt P42336, H1047R/I800L); test: In vitro PI3K assay, I800L mutant; format: biochemical; details: I800L vs p110α-H1047R, 10 μM ATP
Myc-tagged p110α-H1047R I800L, sequence (P42336 whole entry I800L/H1047R): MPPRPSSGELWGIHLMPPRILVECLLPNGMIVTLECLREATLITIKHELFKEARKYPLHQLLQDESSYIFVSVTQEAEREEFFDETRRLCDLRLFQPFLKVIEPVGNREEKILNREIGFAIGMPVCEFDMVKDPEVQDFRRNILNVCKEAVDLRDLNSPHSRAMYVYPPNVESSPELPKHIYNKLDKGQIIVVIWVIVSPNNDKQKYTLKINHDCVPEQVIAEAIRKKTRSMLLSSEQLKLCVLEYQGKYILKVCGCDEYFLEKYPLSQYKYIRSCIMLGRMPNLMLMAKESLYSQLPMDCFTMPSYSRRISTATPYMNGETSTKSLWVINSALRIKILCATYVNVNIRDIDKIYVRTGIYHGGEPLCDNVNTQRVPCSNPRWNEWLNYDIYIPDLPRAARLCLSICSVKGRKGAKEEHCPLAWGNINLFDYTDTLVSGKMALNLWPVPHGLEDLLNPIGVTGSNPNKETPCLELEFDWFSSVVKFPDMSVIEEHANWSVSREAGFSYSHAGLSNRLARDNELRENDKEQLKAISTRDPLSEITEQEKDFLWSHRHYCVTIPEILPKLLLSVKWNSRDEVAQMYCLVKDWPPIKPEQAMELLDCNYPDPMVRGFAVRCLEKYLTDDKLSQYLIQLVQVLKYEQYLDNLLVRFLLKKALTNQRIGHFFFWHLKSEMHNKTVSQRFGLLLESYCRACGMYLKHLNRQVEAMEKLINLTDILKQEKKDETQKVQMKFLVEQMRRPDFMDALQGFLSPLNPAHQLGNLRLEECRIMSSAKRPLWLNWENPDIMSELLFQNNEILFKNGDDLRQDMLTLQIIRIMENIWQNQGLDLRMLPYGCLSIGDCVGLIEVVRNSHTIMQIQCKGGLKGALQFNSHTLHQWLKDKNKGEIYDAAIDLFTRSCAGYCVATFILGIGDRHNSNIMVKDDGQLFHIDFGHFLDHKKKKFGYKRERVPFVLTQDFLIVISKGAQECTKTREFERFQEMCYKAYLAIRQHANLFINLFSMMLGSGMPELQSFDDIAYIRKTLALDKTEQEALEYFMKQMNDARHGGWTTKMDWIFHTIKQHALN

[13] = tested on: phospho-Akt in p110α-expressing MCF10A cell lines; format: cell-based, human; details: 30 μM PI-103, 1 hour, after 24 hours EGF starvation, all cell lines
Summary of the method: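 GFP-sorted MCF10A lines transduced with p110α mutants, at 40-70% confluence, were starved 24 h in MCF10A medium lacking EGF and insulin. They were then given normal growth medium and/or inhibitor (DMSO control) for 60 min. Cells were lysed in PI3K lysis buffer (50 mM Tris pH 7.4, 300 mM NaCl, 1% Triton X-100, phosphatase/protease inhibitors) and western blotted for phospho-Akt.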

[14] = tested on: wild-type AFS92 strain expressing p110α-CAAX; test: Rescue of PI3K-induced growth inhibition, yeast serial dilutions; format: cell-based, S. cerevisiae; details: 5 μM PI-103, galactose
[15] = tested on: drug-permeablized YRP1 strain expressing p110α-CAAX; test: as above; format: cell-based, S. cerevisiae; details: 5 μM PI-103, galactose

For `O=c1cc(N2CCOCC2)oc2c(-c3ccccc3)cccc12` [LY294002, 2-(4-morpholinyl)-8-phenyl-4H-1-benzopyran-4-one], the “growth halo in reverse halo assay” value [1] is listed as “did not produce growth halos”, the “reversal of p110α-induced growth inhibition” value [2] is listed as “partially reversed” and the “potency as inhibitor of p110α and other PI3K family members” value (p110α) is listed as “only a μM inhibitor”.

In the case of `Cc1ccc([N+](=O)[O-])cc1S(=O)(=O)N(C)/N=C/c1cnc2ccc(Br)cn12` [PIK-75], the “growth halo in reverse halo assay” value [1] is reported as “produced only a thin ring of growth”.

In the case of `CC(=O)Nc1nc(C)c(-c2ccc(Cl)c(S(=O)(=O)NCCO)c2)s1` [PIK-93], the “inhibitor resistance of EGF-independent growth” value (“inhibitor resistance” below) [3] is reported as “most pronounced”, the “sensitization of phospho-Akt levels” value [4] is reported as about 30 fold and the “inhibitor resistance” value [5] is reported as “most pronounced”. For the same molecule, the “decrease in inhibitor potency (mutant IC50 / WT IC50)” value [6] was 5-10 fold, the “resistance of phospho-Akt levels” value [7] was “approximately 10 fold” and the “drug resistance of active mutant kinase” value [8] was “resistant”. The “sensitization of cell growth” value [9] was “strong sensitization”, the “resistance of phospho-Akt levels” value [10] was “approximately 3 fold” and the “drug sensitization (mutant IC50 / WT IC50)” value [11] was “approximately 100 fold”. For the same molecule, the “decrease in inhibitor potency (mutant IC50 / WT IC50)” value [12] was 5-10 fold.

With `Oc1cccc(-c2nc(N3CCOCC3)c3oc4ncccc4c3n2)c1` [PI-103] the “inhibitor resistance” value [3] was “less dramatic”, the “inhibitor resistance” value [5] was “less dramatic” and the “decrease in inhibitor potency (mutant IC50 / WT IC50)” value [6] was 5-10 fold. For the same molecule, the “resistance of phospho-Akt levels” value [7] was “Significant resistance is not observed”, the “block of phospho-Akt stimulation by EGF-containing media” value [13] was “blocked” and the “rescue of PI3K-induced growth inhibition” value [14] was “only partially rescues growth”. For the same molecule, the “sensitization of cell growth” value [9] was “minimal or no sensitization”, the “rescue of PI3K-induced growth inhibition” value [15] was “completely rescues growth” and the “resistance of phospho-Akt levels” value [10] was “Significant resistance is not observed”. The “change in inhibitor sensitivity of phospho-308 Akt” value [10] was “Slight resistance” and the “decrease in inhibitor potency (mutant IC50 / WT IC50)” value [12] was 5-10 fold.

For `COC[C@H]1OC(=O)c2coc3c2[C@@]1(C)C1=C(C3=O)[C@@H]2CCC(=O)[C@@]2(C)C[C@H]1OC(C)=O` [wortmannin], the “drug resistance of active mutant kinase” value [8] is given as “resistant” and the “growth halo in reverse halo assay” value [1] is given as “did not produce growth halos”.

For `COc1ccc2c(c1OC)N=C(NC(=O)c1cccnc1)N1CCN=C21` [PIK-90], the “inhibitor resistance” value [3] was “most pronounced”, the “sensitization of phospho-Akt levels” value [4] was “approximately 5 fold” and the “inhibitor resistance” value [5] was “most pronounced”. For the same molecule, the “decrease in inhibitor potency (mutant IC50 / WT IC50)” value [6] was 5-10 fold, the “sensitization of cell growth” value [9] was “strong sensitization” and the “resistance of phospho-Akt levels” value [10] was “approximately 3 fold”. The “drug sensitization (mutant IC50 / WT IC50)” value [11] was “more than 10 fold” and the “decrease in inhibitor potency (mutant IC50 / WT IC50)” value [12] was 5-10 fold.

For `Cn1c(=O)n(-c2ccc(C(C)(C)C#N)cc2)c2c3cc(-c4cnc5ccccc5c4)ccc3ncc21` [BEZ-235], the “inhibitor resistance” value [3] was “less dramatic”, the “sensitization of phospho-Akt levels” value [4] was “sensitization is seen” and the “inhibitor sensitization of EGF-independent growth” value [5] was “sensitized”. For the same molecule, the “resistance of phospho-Akt levels” value [7] was “Significant resistance is not observed”, the “sensitization of cell growth” value [9] was “minimal or no sensitization” and the “resistance of phospho-Akt levels” value [10] was “Significant resistance is not observed”. For the same molecule, the “change in inhibitor sensitivity of phospho-308 Akt” value [10] was “sensitization” and the “change in inhibitor sensitivity in vitro” value [12] was “sensitized”.
